In paper PMC3983356 (The Journal of Physical Chemistry. B, 2014):
“And” between values parts separate entries of the source, which are not always exact repeats. Equal values may be shown once. Read-outs that look alike come from different tables or passages of the source.

How the values were obtained:
[1] = POPC/POPG vesicles; cited from earlier work
[2] = depending on size, composition of vesicles and temperature; cited from earlier work
HEK 293A cells [3] = type: cell-based; settings: for reversal of increased conductivity at end of experiment (600 s): 0.2 mM SDS 30 s exposure, 0.1 mM CTAB 10 s, 0.137 mM ORB 10 s; for reversibility of increased permeability induced within 10 s of exposure: 0.2 mM SDS, 0.1 mM CTAB, 0.137 mM ORB, 15 min after exposure
Procedure, shortened: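 IonFlux 16 whole-cell patch clamp of HEK 293A cells in ECS at sub-solubilising test concentrations, applied for 10, 30 or 300 s. Exposure was followed by ECS perfusion for 900 s. Membrane current was tracked for reversal. Controls were ECS alone or ECS + 5% DMSO, the vehicle for the rhodamine lipid probe.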

HEK 293A cells [4] = type: cell-based; settings: for Dw ± standard error (detergent in water, intercept): quiescent, onset of increased permeability; for partition constant K [lower bound, upper bound]: range from error in Rb and intercept
Procedure, shortened: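 HEK 293A cells (passages 12–17) detached with detachin, rested in serum-free medium, then 1.5, 5, 10 or 15 million cells in ECS incubated 15 min with graded detergent. Cells were pelleted at 1000 rpm, resuspended in ECS and patched on an IonFlux 16 ensemble whole-cell system with K-aspartate intracellular solution. Time-averaged current over the first 4 min served as the permeability read-out. Detergent giving a 1 nA rise ×15 estimated the onset. Onset concentration vs lipid concentration was fitted linearly: slope Rb, intercept Dw.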

[5] = Critical micelle concentration by DPH fluorimetric method; type: physicochemical
Procedure, shortened: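 Fluorimetric CMC determination: 10 μL of 1 mM diphenylhexatriene (DPH) in tetrahydrofuran added to test detergent serially diluted in ECS (pH 7.45, HEPES-buffered saline with glucose). Excitation 358 nm, emission scanned 400–500 nm. CMC taken at the sharp rise in fluorescence as DPH enters micelles.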

[6] = POPC vesicles; cited from earlier work
HEK 293A cells [7] = test: Ensemble whole cell patch clamp; type: cell-based; settings: for change in membrane conductivity compared to ECS controls: 0.004 and 0.04 mM SDS, 0.0001 and 0.001 mM CTAB; for concentration at which increased membrane permeability is induced: current change 900 s after exposure, superfusion
HEK293A cells = test: XTT assay; type: cell-based; settings: 20 min
Procedure, shortened: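 HEK293A cells were seeded at 100000 cells/well and incubated overnight at 37 °C, 5% CO2. Cells were exposed 20 min to test compound in ECS, or to ECS alone, then the supernatant was replaced with PBS. XTT reagent (solution A:B, 50:1) was added and incubated 2 h at 37 °C. A490 minus A690 was read, and % viability was expressed relative to ECS-treated cells.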

HEK 293A cells [8] = test: Fluorescence microscopy of patched cells; type: cell-based; settings: ORB at all three concentrations, 10 min
HEK 293A cells [9] = test: Quiescent partitioning experiment with trypan blue assay; type: cell-based; settings: range from error estimate
Procedure, shortened: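 Cationic detergent only. HEK 293A cells in ECS were pretreated 15 min with graded detergent concentrations as in the patch-clamp partitioning protocol. Trypan blue exclusion, not patch clamp, served as the membrane-permeability marker. Onset concentration was plotted against cellular lipid concentration and fitted linearly (slope Rb, intercept Dw). K was derived from R and Dw and reported as a range.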

[10] = 0.004–0.04 mM SDS, 0.0001–0.001 mM CTAB
[11] = 0.2 and 2 mM SDS, 0.1, 1 and 10 mM CTAB, 0.035, 0.14 and […] ORB
[12] = 2 mM SDS, 1 and 10 mM CTAB, 1.37 mM ORB
[13] = 0.004–0.2 mM SDS, 0.001–0.1 mM CTAB, 0.0137–0.137 mM ORB

SMILES	reversal of increased conductivity at end of experiment (600 s) (HEK 293A cells [3])	reversibility of increased permeability induced within 10 s of exposure (HEK 293A cells [3])	Dw ± standard error (detergent in water, intercept) (HEK 293A cells [4])	partition constant K [lower bound, upper bound] (HEK 293A cells [4])	critical micelle concentration (CMC) in ECS [5]	CMC in water [5] [mM]	partition constant K [6] [M^–1]	time of onset of current increase after compound release (HEK 293A cells [7]; 0.2 mM SDS, 0.1 mM CTAB)	group of current traces (HEK 293A cells [7]; 0.2 mM SDS, 0.1–10 mM CTAB)	time of onset of current increase after compound release (HEK 293A cells [7]; 2 mM SDS, 1 mM CTAB) [s]	change in membrane conductivity compared to ECS controls (HEK 293A cells [7])	group of current traces (HEK 293A cells [7]; [10])	change in membrane current compared to ECS controls (HEK 293A cells [7]; [11])	concentration at which increased membrane permeability is induced (HEK 293A cells [7]) [µM]	metabolic activity of exposed cells (XTT) (HEK293A cells; [12])	metabolic activity of exposed cells (XTT) (HEK293A cells; [13])	other results
CCCCCCCCCCCCOS(=O)(=O)[O-].[Na+] [SDS, sodium dodecyl sulfate]	not reversed	not reversible for over 15 min	29 ± 10	16300–39200 M^–1	0.8 to 1 mM and ~0.8 mM	6 to 8	33000	2 to 3 s	2	1	does not result in an increase in conductivity	1	initial sharp increase in current	200	reduced metabolic activity	do not show a loss in metabolic activity	partition constant K [1]: 37000 M^–1; partition constant K [2]: 12500 to 70000 M^–1; duration of initial change in current (HEK 293A cells [7]; 0.2 mM SDS): 3 to 4 s; duration of subsequent slow current increase (HEK 293A cells [7]; 0.2 mM SDS): 67 ± 25 s; current reached at the end of 15 min (HEK 293A cells [7]; 0.2 mM SDS, total current of 20 cells): ~50 nA; final current level (HEK 293A cells [7]; 2 mM SDS): eventually reached open channel current levels; group of current traces (HEK 293A cells [7]; 2 mM SDS): 3; time to reach open channel current (HEK 293A cells [7]; 2 mM SDS, except one trace that took 871 s): 120 ± 61 s; time within which large and sudden increase in conductivity occurs (HEK 293A cells [7]; 0.2 and 2 mM SDS): 1 to 3 s
CCCCCCCCCCCCCCCCCCOC(=O)c1ccccc1-c1c2ccc(=[N+](CC)CC)cc-2oc2cc(N(CC)CC)ccc12.[Cl-] [ORB, octadecyl rhodamine B]	not reversed	not reversible for over 15 min	7.3 ± 3.1	24000–99000 M^–1									increased the membrane current significantly		reduced metabolic activity	do not show a loss in metabolic activity	change in membrane current compared to controls (HEK 293A cells [7]; 0.014 (0.0137) mM ORB): significantly different from the ECS control but not 0.007 mM ORB; state of cells after ORB exposure (ORB fluorescence) (HEK 293A cells [8]): fluorescent and intact
CCCCCCCCCCCCCCCC[N+](C)(C)C [CTAB, cetyltrimethylammonium bromide]	not reversed	not reversible for over 15 min	4.2 ± 2.8	29000–476000 M^–1	0.03 to 0.06 mM and ~0.06 mM	1 to 2	350000	2 to 3 s and 1 to 3 s	2	1	did not cause a change in conductance	1	rapid increase in membrane current	10	reduced metabolic activity	do not show a loss in metabolic activity	current eventually reached as fraction of open channel current (HEK 293A cells [7]; 0.01 mM CTAB): 1/3; change in membrane current compared to ECS controls (HEK 293A cells [7]; 0.01 mM CTAB (below CMC)): slow increase in current; time of onset of current increase after compound release (HEK 293A cells [7]; 10 mM CTAB): 1 s; partition constant K range (trypan blue assay) (HEK 293A cells [9]): 37000 to 67000 M^–1
